The nature of series [1]: Oral bioavailability in Sprague-Dawley rat at 5 mg/kg administered as single dose by LC-MS/MS analysis. It counts as ADME, organism-based. The note with it: in vivo. The method, boiled down:
(§1)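 Male Sprague−Dawley rats (6−7 weeks, 190−240 g), fasted overnight with food returned 4 h post-dose; 3 rats iv, 3 po; vehicle 5% DMSO, 5% solutol, 90% saline. Heparinized plasma frozen at −80 °C, analysed by LC-MS/MS; noncompartmental PK parameters, BLQ values excluded.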

Series [2] in a line: AUC (0 to 24 hrs) in Sprague-Dawley rat at 2 mg/kg, iv administered as single dose by LC-MS/MS analysis. It counts as ADME, organism-based. Also on record: dose 2 mg/kg, time < 24 hr, route intravenous. The conditions noted are these: in vivo. The method, boiled down: as §1
Series [3] is described as follows: AUC (0 to 24 hrs) in Sprague-Dawley rat at 5 mg/kg, po administered as single dose by LC-MS/MS analysis. The series is classed as ADME, organism-based. The note with it: in vivo. Also on record: time < 24 hr, dose 5 mg/kg, route oral. The method, boiled down:
as §1

A short description of series [4]: Clearance in Sprague-Dawley rat at 2 mg/kg, iv administered as single dose by LC-MS/MS analysis. The series is classed as ADME, organism-based. The conditions noted are these: in vivo. A digest of the protocol:
as §1

Series [5] in a line: Volume of distribution at steady state in Sprague-Dawley rat at 2 mg/kg, iv administered as single dose by LC-MS/MS analysis. It counts as ADME, organism-based. The conditions noted are these: in vivo, read-out: Vdss. The method, boiled down:
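Male Sprague−Dawley rats (6−7 weeks, 190−240 g) were fasted overnight, with food returned 4 h post-dose and n = 3 in the iv group. A single dose was given in 5% DMSO, 5% solutol and 90% saline. Heparinized plasma was separated at 4 °C and frozen at −80 °C. Concentrations were measured by LC-MS/MS, with parameters from noncompartmental analysis and BLQs excluded.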

The nature of series [6]: Intrinsic clearance in mouse liver microsomes at 1 uM preincubated for 10 mins followed by NADPH addition measured up to 60 mins by LC-MS/MS analysis. The conditions noted are these: read-out: CLH. The series is classed as ADME, microsome. (In general: Liver microsomes are a subcellular fraction often used to study metabolism.)
Series [7] is described as follows: Intrinsic clearance in human liver microsomes at 1 uM preincubated for 10 mins followed by NADPH addition measured up to 60 mins by LC-MS/MS analysis. The series is classed as ADME, microsome. The note with it: read-out: CLH.
A short description of series [8]: (§2) Intrinsic clearance in dog liver microsomes at 1 uM preincubated for 10 mins followed by NADPH addition measured up to 60 mins by LC-MS/MS analysis. It counts as ADME, Canis lupus familiaris, microsome. The conditions noted are these: liver microsomes, read-out: CLH.
The test system of a further series is Liver. Described as §2. It counts as ADME, Canis lupus familiaris, microsome. The note with it: microsomes, 1 h, 1 µM.
Series [9] can be described thus: Drug uptake in Balb/c mouse liver at 12.5 mg/kg, po bid after 24 hrs by LC-MS/MS analysis. The series is classed as ADME, organism-based. The note with it: read-out: Drug uptake.
The nature of series [10]: Plasma concentration in Beagle dog at 2 mg/kg, iv administered as single dose after 24 hrs by LC-MS/MS analysis. The series is classed as ADME, organism-based, Canis lupus familiaris. A digest of the protocol:
(§3)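 Beagle dogs, 7−9 months, 8−12 kg, non-naive, fasted overnight; 3 dogs per iv or po group; dosed in 5% DMSO/5% solutol/90% saline. Serial blood into sodium heparin, plasma separated at 4 °C, stored −80 °C; LC-MS/MS quantitation; noncompartmental analysis, BLQs omitted.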

Series [11] is described as follows: AUC (0 to 24 hrs) in Beagle dog at 5 mg/kg, po administered as single dose by LC-MS/MS analysis. It counts as ADME, organism-based, Canis lupus familiaris. Also on record: time < 24 hr, dose 5 mg/kg, route oral. The conditions noted are these: in vivo. The method, boiled down: as §3
Series [12] is described as follows: Volume of distribution at steady state in Beagle dog at 2 mg/kg, iv administered as single dose by LC-MS/MS analysis. It counts as ADME, organism-based, Canis lupus familiaris. The conditions noted are these: in vivo, read-out: Vdss. A digest of the protocol: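 Non-naive beagle dogs (7−9 months, 8−12 kg) were fasted overnight, with 3 animals in the iv group. Compound was given as a single dose in 5% DMSO, 5% solutol and 90% saline. Plasma was taken from heparinized blood at each time point and stored at −80 °C. Levels were measured by LC-MS/MS, with noncompartmental analysis and BLQ values omitted.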

Series [13] is described as follows: Clearance in Beagle dog at 2 mg/kg, iv administered as single dose by LC-MS/MS analysis. The series is classed as ADME, organism-based, Canis lupus familiaris. The note with it: in vivo. The method, boiled down:
as §3

Series [14] can be described thus: Cmax in Beagle dog at 2 mg/kg, iv administered as single dose by LC-MS/MS analysis. It counts as ADME, organism-based, Canis lupus familiaris. Also on record: dose 2 mg/kg, route intravenous. The conditions noted are these: in vivo. The method, boiled down:
as §3

Series [15] can be described thus: AUC (0 to 24 hrs) in Beagle dog at 2 mg/kg, iv administered as single dose by LC-MS/MS analysis. It counts as ADME, organism-based, Canis lupus familiaris. Also on record: dose 2 mg/kg, time < 24 hr, route intravenous. The conditions noted are these: in vivo. The method, boiled down:
as §3

Series [16] is described as follows: Plasma concentration in Beagle dog at 5 mg/kg, po administered as single dose after 24 hrs by LC-MS/MS analysis. It counts as ADME, organism-based, Canis lupus familiaris. A digest of the protocol: as §3
The nature of series [17]: Oral bioavailability in Beagle dog at 5 mg/kg administered as single dose by LC-MS/MS analysis. The conditions noted are these: in vivo. It counts as ADME, organism-based, Canis lupus familiaris.
Series [18] can be described thus: Half life in Beagle dog at 2 mg/kg, iv administered as single dose by LC-MS/MS analysis. The series is classed as ADME, organism-based, Canis lupus familiaris. The conditions noted are these: in vivo.
Series [19] in a line: Plasma concentration in Balb/c mouse at 12.5 mg/kg, po bid after 24 hrs by LC-MS/MS analysis. It counts as ADME, organism-based.
Series [20] in a line: Cmax in Beagle dog at 5 mg/kg, po administered as single dose by LC-MS/MS analysis. Also on record: dose 5 mg/kg, route oral. The conditions noted are these: in vivo. It counts as ADME, organism-based, Canis lupus familiaris. A digest of the protocol: as §3

One may read the AUC(0-t) as exposure summed from dosing to a finite time, without extrapolation to infinity. By clearance is commonly meant a measure of how efficiently the substance is removed, as volume per time. A low value points to inefficient removal. For `CCOC(=O)C1=C(CN2CCO[C@@H](CCC(=O)O)C2)NC(c2nccs2)=N[C@H]1c1ccc(F)cc1Br`, the bioavailability in series [1] was 41%. The AUC(0-t) at 24 h worked out at 430 ng·h/mL in [2] and 436 ng·h/mL in [3]. In [4], the clearance amounted to 77.3 mL/min/kg. Moreover, in series [5], the Vd is 1.24 L/kg. In addition, the CLint scaled at 1 µM in series [6] was found to be 281 mL/min/kg; in series [7] it was 21 mL/min/kg; in series [8], 11 mL/min/kg.

Regarding `CCOC(=O)C1=C(CN2CC(F)(F)C[C@@H]2CCC(=O)O)NC(c2nccs2)=N[C@H]1c1ccc(F)cc1Br`, the bioavailability in series [1] is 41.3%. Moreover, the AUC(0-t) at 24 h in series [2] was determined as 965 ng·h/mL; in series [3] it was 999 ng·h/mL. The clearance in [4] worked out at 34.4 mL/min/kg. For the same compound, the Vd in series [5] was 0.77 L/kg. Further, the values for the CLint scaled at 1 µM in series [6], in series [7] and in [8] were 362 mL/min/kg, 21 mL/min/kg and 55 mL/min/kg, respectively.

Consider `CCOC(=O)C1=C(CN2CCOC[C@@H]2CCC(=O)O)NC(c2nccs2)=N[C@H]1c1ccc(F)cc1Br`, for which the bioavailability in series [1] was found to be 54%. Besides, the values for the AUC(0-t) at 24 h in [2] and in series [3] were 423 ng·h/mL and 572 ng·h/mL, respectively. In [4], the clearance came out at 78.7 mL/min/kg. Also, in [5], the Vd was 1.53 L/kg. In addition, the CLint scaled at 1 µM in [6] stood at 316 mL/min/kg; in [7] it was 23 mL/min/kg; in [8], 46 mL/min/kg.

As for `CCOC(=O)C1=C(CN2CCO[C@H](C)[C@H]2C(=O)O)NC(c2nccs2)=N[C@H]1c1ccc(F)cc1Br`, the bioavailability in series [1] came to 44.5%. Also, the AUC(0-t) at 24 h in series [2] came out at 1610 ng·h/mL; in series [3], 1750 ng·h/mL. The compound further came in with a clearance in series [4] of 20.6 mL/min/kg. In addition, the Vd in series [5] is 0.37 L/kg. Further, the CLint scaled at 1 µM in series [6] is 89 mL/min/kg; in series [7] it was 5 mL/min/kg. For the same compound, in the series with Liver, the CLH entry is listed as “Stable”.

As usually defined, the Cmax is the peak of the concentration-time curve. For orientation: half-life means the time needed for the level to fall by half in the phase considered. A lower half-life goes with fast loss. Take `CCOC(=O)C1=C(CN2CCO[C@H](CCC(=O)O)C2)NC(c2nccs2)=N[C@H]1c1ccc(F)cc1Br`: the concentration at 24 h is 361 ng/g in [9], 47 ng/mL in series [10], 232 ng/mL in series [16] and 849 ng/mL in series [19]. The results for the bioavailability in series [1] and in series [17] were 47.7% and 114%, respectively. The AUC(0-t) at 24 h in series [11] is 47900 ng·h/mL; in [2] it was 4110 ng·h/mL; in series [3], 4900 ng·h/mL; in [15], 16500 ng·h/mL. Further, the values for the Vd in series [12] and in series [5] were 0.76 L/kg and 0.41 L/kg, respectively. The clearance in series [4] is 8.11 mL/min/kg; in [13], 1.93 mL/min/kg. Moreover, in series [14], the Cmax was 2050 ng/mL. Besides, the CLint scaled at 1 µM in series [6] is 385 mL/min/kg; in [7], 18 mL/min/kg; in series [8] it was 14 mL/min/kg. This compound gave a half-life in series [18] of 5.71 h.

With `CCOC(=O)C1=C(CN2CCOCC2)NC(c2nccs2)=NC1c1ccc(F)cc1Br` (centres undefined), in [1], the bioavailability was determined as 8.9%. In addition, the concentration at 24 h in [10] was found to be 15 ng/mL; in [16], 9 ng/mL. Also, the AUC(0-t) at 24 h in series [11] was found to be 1010 ng·h/mL; in [2], 405 ng·h/mL; in series [3], 90 ng·h/mL; in series [15] it was 1470 ng·h/mL. Further, the Vd in series [12] amounted to 15.8 L/kg; in series [5] it was 4.85 L/kg. The Cmax in series [20] came to 391 ng/mL; in series [14], 1420 ng/mL. The clearance in series [4] came out at 82.2 mL/min/kg; in [13] it was 16.6 mL/min/kg. Besides, the values for the CLint scaled at 1 µM in series [6] and in series [7] were 485 mL/min/kg and 20 mL/min/kg, respectively.

In the case of `CCOC(=O)C1=C(CN2CCOC[C@H]2C(=O)O)NC(c2nccs2)=N[C@H]1c1ccc(F)cc1Br`, the bioavailability in series [1] is 23.1%. Moreover, the AUC(0-t) at 24 h in [2] was found to be 948 ng·h/mL; in series [3] it was 548 ng·h/mL. Also, in series [4], the clearance is 34.9 mL/min/kg. Moreover, the Vd in [5] was 0.4 L/kg. Also, the CLint scaled at 1 µM in [6] turned out to be 377 mL/min/kg; in series [7] it was 7 mL/min/kg; in series [8], 29 mL/min/kg.

(Values after ChEMBL document CHEMBL4024802, “3-((R)-4-(((R)-6-(2-Bromo-4-fluorophenyl)-5-(ethoxycarbonyl)-2-(thiazol-2-yl)-3,6-dihydropyrimidin-4-yl)methyl)morpholin-2-yl)propanoic Acid (HEC72702), a Novel Hepatitis B Virus Capsid Inhibitor Based on Clinical Candidate GLS4” (J Med Chem, 2018).)
